From ChEMBL document CHEMBL1139831, “The influence of modifications in imide fragment structure on 5-HT(1A) and 5-HT(7) receptor affinity and in vivo pharmacological properties of some new 1-(m-trifluoromethylphenyl)piperazines” (Bioorg Med Chem, 2007)

What was measured:
Mus musculus [1] = species: Mus musculus; conditions: Swiss Albino, 2.5 mg/kg
Mus musculus [2] = species: Mus musculus; conditions: Swiss Albino, 2.5 mg/kg; remark: listed apart in the source
D(2) dopamine receptor = D(2) dopamine receptor (Rattus norvegicus, UniProt P61169); experiment: Displacement of [3H]spiperone from dopamine D2 receptor in rat striatal membranes; assay type: cell membranes, Membrane
Chain of D(2) dopamine receptor (P61169 whole entry): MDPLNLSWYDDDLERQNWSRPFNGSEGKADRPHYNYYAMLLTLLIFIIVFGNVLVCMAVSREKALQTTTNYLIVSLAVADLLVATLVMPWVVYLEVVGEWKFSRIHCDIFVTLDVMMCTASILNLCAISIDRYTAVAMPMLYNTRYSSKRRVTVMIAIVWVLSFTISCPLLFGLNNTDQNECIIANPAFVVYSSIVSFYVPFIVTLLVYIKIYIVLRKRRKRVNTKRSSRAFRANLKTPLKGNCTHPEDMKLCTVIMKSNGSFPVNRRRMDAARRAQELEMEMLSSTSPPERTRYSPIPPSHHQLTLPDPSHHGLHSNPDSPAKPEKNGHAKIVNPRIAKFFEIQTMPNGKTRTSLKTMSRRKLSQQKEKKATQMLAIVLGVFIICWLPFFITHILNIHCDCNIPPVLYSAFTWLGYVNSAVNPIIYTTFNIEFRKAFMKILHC
Outline: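 Competition binding on rat striatal membranes using [3H]-spiperone, butaclamol for nonspecific binding; filtration through GF/B filters and scintillation counting. Run at two compound concentrations, each in triplicate, and affinity expressed as estimated Ki.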

Rattus norvegicus [3] = experiment: Effect on lower lip retraction in Wistar rat at 20 mg/kg; assay type: functional
Outline: (§1)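 Male Wistar rats (290–310 g) dosed ip in 1% Tween 80 (2 ml/kg), caged singly; lower lip retraction scored 15, 30 and 45 min after dosing as 0 (incisors not visible), 0.5 (partly) or 1 (completely visible), totals up to 3 per rat. n = 6 per group; one-way ANOVA followed by Dunnett's test.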

[4] = biological target: 5-hydroxytryptamine receptor 7 (Homo sapiens, UniProt P34969); experiment: Displacement of [3H]5-CT from human 5HT7 expressed in HEK293 cells; assay type: cell-based
Chain of 5-hydroxytryptamine receptor 7 (P34969 whole entry): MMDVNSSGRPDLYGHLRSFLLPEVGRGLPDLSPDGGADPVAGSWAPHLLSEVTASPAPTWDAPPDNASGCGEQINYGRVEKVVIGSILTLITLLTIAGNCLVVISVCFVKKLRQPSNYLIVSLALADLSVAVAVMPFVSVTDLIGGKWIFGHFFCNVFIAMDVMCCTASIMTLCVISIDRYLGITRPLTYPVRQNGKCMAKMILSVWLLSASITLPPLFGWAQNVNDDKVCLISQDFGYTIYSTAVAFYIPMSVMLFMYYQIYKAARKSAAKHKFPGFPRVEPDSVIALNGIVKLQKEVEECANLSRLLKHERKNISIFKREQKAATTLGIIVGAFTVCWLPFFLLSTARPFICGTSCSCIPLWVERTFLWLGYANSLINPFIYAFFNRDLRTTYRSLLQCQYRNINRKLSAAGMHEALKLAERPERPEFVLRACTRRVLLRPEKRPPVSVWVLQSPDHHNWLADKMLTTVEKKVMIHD
Outline: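 HEK293 cells stably transfected with human 5-HT7(b) cDNA; membranes (10 µg protein) incubated 1 h at 37 °C in 50 mM Tris-HCl pH 7.4 with 4 mM MgCl2, 0.1 mM pargyline, 0.1% ascorbic acid, 0.5 nM [3H]-5-CT and 7–9 test concentrations in triplicate; 10 µM 5-HT defines nonspecific binding. GF/B filtration, scintillation counting; Ki via Cheng-Prusoff from ≥3 experiments.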

[5] = Displacement of [3H]prazosin from adrenergic alpha1 receptor in rat cortical membranes; assay type: cell membranes, Membrane
Outline: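 Rat cortical membranes with [3H]-prazosin; phentolamine defines nonspecific binding. 7–9 drug concentrations in triplicate, at least three separate experiments; stopped by GF/B filtration with three ice-cold buffer washes, bound radioactivity by liquid scintillation counting; Ki from non-linear regression and Cheng-Prusoff equation.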

Mus musculus [6] = species: Mus musculus; conditions: Swiss Albino, 5 mg/kg
Rattus norvegicus [7] = experiment: Effect on 8-OH-DPAT-induced lower lip retraction in Wistar rat at 10 mg/kg; assay type: functional
Mus musculus [8] = species: Mus musculus; conditions: Swiss Albino, 5 mg/kg; remark: listed apart in the source
Mus musculus [9] = species: Mus musculus; conditions: Swiss Albino, 5 mg/kg; remark: listed apart in the source
Mus musculus [10] = species: Mus musculus; conditions: Swiss Albino, 2.5 mg/kg; remark: listed apart in the source
Mus musculus [11] = species: Mus musculus; conditions: Swiss Albino, 5 mg/kg; remark: listed apart in the source
Mus musculus [12] = species: Mus musculus; conditions: Swiss Albino, 5 mg/kg; remark: listed apart in the source
Rattus norvegicus [13] = experiment: Effect on 8-OH-DPAT-induced lower lip retraction in Wistar rat at 5 mg/kg; assay type: functional
Rattus norvegicus [14] = experiment: Effect on 8-OH-DPAT-induced lower lip retraction in Wistar rat at 20 mg/kg; assay type: functional
Rattus norvegicus [15] = experiment: Effect on lower lip retraction in Wistar rat at 5 mg/kg; assay type: functional
Outline: as §1

Rattus norvegicus [16] = experiment: Effect on lower lip retraction in Wistar rat at 10 mg/kg; assay type: functional
Outline: as §1

Mus musculus [17] = species: Mus musculus; conditions: Swiss Albino, 2.5 mg/kg; remark: listed apart in the source
Mus musculus [18] = species: Mus musculus; conditions: Swiss Albino, 5 mg/kg; remark: listed apart in the source
[19] = biological target: T1, 5-hydroxytryptamine receptor 1A (Rattus norvegicus, UniProt P19327); experiment: Displacement of [3H]8-OH-DPAT from 5HT1A in rat hippocampal membranes; assay type: cell membranes, Hippocampus, Membrane
T1 sequence (P19327 whole entry): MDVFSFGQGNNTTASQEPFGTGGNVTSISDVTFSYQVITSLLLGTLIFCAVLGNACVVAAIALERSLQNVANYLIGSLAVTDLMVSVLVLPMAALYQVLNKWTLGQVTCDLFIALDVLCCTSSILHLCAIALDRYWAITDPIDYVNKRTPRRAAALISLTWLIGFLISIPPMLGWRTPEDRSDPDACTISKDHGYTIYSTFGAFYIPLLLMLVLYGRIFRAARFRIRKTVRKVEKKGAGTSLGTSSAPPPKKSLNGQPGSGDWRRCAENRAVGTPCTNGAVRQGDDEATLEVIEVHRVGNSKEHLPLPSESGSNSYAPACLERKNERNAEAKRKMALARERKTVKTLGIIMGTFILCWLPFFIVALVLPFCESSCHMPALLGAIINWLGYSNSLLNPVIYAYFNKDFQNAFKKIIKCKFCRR
Outline: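 Rat hippocampal membranes, [3H]-8-OH-DPAT as radioligand, 5-HT defining nonspecific binding. 7–9 drug concentrations run in triplicate, at least three separate experiments. Filtration through GF/B filters with three ice-cold buffer washes, scintillation counting. Ki from non-linear regression of binding isotherms via Cheng-Prusoff equation.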

Mus musculus [20] = species: Mus musculus; conditions: Swiss Albino, 10 mg/kg
Mus musculus [21] = species: Mus musculus; conditions: Swiss Albino, 10 mg/kg; remark: listed apart in the source
Mus musculus [22] = species: Mus musculus; conditions: Swiss Albino, 10 mg/kg; remark: listed apart in the source
Mus musculus [23] = species: Mus musculus; conditions: Swiss Albino, 10 mg/kg; remark: listed apart in the source
Mus musculus [24] = species: Mus musculus; conditions: Swiss Albino, 10 mg/kg; remark: listed apart in the source
Mus musculus [25] = species: Mus musculus; conditions: Swiss Albino, 10 mg/kg; remark: listed apart in the source
Mus musculus [26] = experiment: Anxiolytic activity in Swiss Albino mouse assessed as number of punished crossings for 60 secs at 2.5 mg/kg administered 30 mins before the test by four-plate test; assay type: functional
Outline: (§2)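 Male Albino Swiss mice (24–28 g), compound suspended in 1% aqueous Tween 80, given ip (10 ml/kg). Mouse placed in box with four metal floor plates, 15 s exploration, then floor electrified (120 V, 0.5 s) at each plate-to-plate crossing, no new shock for 3 s. Punished crossings counted over 60 s. n = 9-10/group; one-way ANOVA then Dunnett's test.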

Mus musculus [27] = experiment: Anxiolytic activity in Swiss Albino mouse assessed as number of punished crossings for 60 secs at 5 mg/kg administered 30 mins before the test by four-plate test; assay type: functional
Outline: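 Male Albino Swiss mice dosed ip (1% aqueous Tween 80, 10 ml/kg) 30 min beforehand. Opaque box floored with four metal plates; 15 s free exploration, then each plate-to-plate crossing triggers a 0.5 s, 120 V floor shock, with no new shock for 3 s if running continues. Punished crossings counted over 60 s; n = 9-10, ANOVA plus Dunnett's test.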

Mus musculus [28] = experiment: Anxiolytic activity in Swiss Albino mouse assessed as number of punished crossings for 60 secs at 1.25 mg/kg administered 30 mins before the test by four-plate test; assay type: functional
Outline: as §2

Mus musculus [29] = experiment: Antidepressant activity in Swiss Albino mouse assessed as immobility time during final 4 mins of 6 mins session at 5 mg/kg administered 30 mins before the test by forced-swimming test; assay type: functional
Outline: (§3)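 Male Albino Swiss mice (24–28 g), compound given ip in 1% aqueous Tween 80 (10 ml/kg), 30 min before test. Mouse placed singly in glass cylinder (25 cm high, 10 cm diameter) holding 6 cm water at 23–25 °C for 6 min; immobility (floating, only small head-keeping movements) timed over last 4 min. n = 9-10 per group; one-way ANOVA then Dunnett's test.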

Mus musculus [30] = experiment: Anxiolytic activity in Swiss Albino mouse assessed as number of punished crossings for 60 secs at 10 mg/kg administered 30 mins before the test by four-plate test; assay type: functional
Outline: as §2

Mus musculus [31] = experiment: Effect on locomotor activity in Swiss Albino mouse assessed as number of crossings in 30 mins at 5 mg/kg administered 30 mins before the test; assay type: functional
Outline: (§4)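 Male Albino Swiss mice given compound ip (1% Tween 80, 10 ml/kg) 30 min before placement singly in plastic cages in a multichannel photobeam activity monitor; ambulation crossings counted over the first 6 min and over a 30 min session. n = 9-10 per group; ANOVA then Dunnett's test.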

Mus musculus [32] = experiment: Effect on locomotor activity in Swiss Albino mouse assessed as number of crossings in 6 mins at 10 mg/kg administered 30 mins before the test; assay type: functional
Outline: (§5)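 Male Albino Swiss mice (24–28 g) given compound ip (suspension in 1% aqueous Tween 80, 10 ml/kg). Animals housed singly in plastic cages in a multichannel photobeam activity monitor. Ambulation crossings counted over first 6 min and over 30-min session. n = 9-10/group; one-way ANOVA then Dunnett's test.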

Rattus norvegicus [33] = experiment: Effect on lower lip retraction in Wistar rat at 2.5 mg/kg; assay type: functional
Outline: as §1

Rattus norvegicus [34] = experiment: Effect on 8-OH-DPAT-induced lower lip retraction in Wistar rat at 2.5 mg/kg; assay type: functional
Mus musculus [35] = experiment: Effect on locomotor activity in Swiss Albino mouse assessed as number of crossings in 6 mins at 5 mg/kg administered 30 mins before the test; assay type: functional
Outline: as §5

Mus musculus [36] = experiment: Effect on locomotor activity in Swiss Albino mouse assessed as number of crossings in 30 mins at 10 mg/kg administered 30 mins before the test; assay type: functional
Outline: as §4

Mus musculus [37] = experiment: Antidepressant activity in Swiss Albino mouse assessed as immobility time during final 4 mins of 6 mins session at 10 mg/kg administered 30 mins before the test by forced-swimming test; assay type: functional
Outline: as §3

SMILES | Ki (D(2) dopamine receptor) [nM] | Activity (Rattus norvegicus [3]) | Ki [4] [nM] | Ki [5] [nM] | deltaT (Mus musculus [6]) [°C] | Activity (Rattus norvegicus [7]) | deltaT (Mus musculus [8]) [°C] | deltaT (Mus musculus [12]) [°C] | Activity (Rattus norvegicus [14]) | Activity (Rattus norvegicus [15]) | Activity (Rattus norvegicus [16]) | deltaT (Mus musculus [18]) [°C] | Ki [19] [nM] | deltaT (Mus musculus [20]) [°C] | deltaT (Mus musculus [21]) [°C] | deltaT (Mus musculus [22]) [°C] | deltaT (Mus musculus [23]) [°C] | deltaT (Mus musculus [24]) [°C] | deltaT (Mus musculus [25]) [°C] | Activity (Mus musculus [26]) | also measured
O=C1C2=C(CCCC2)C(=O)N1C1CCC(N2CCN(c3cccc(C(F)(F)F)c3)CC2)CC1 (centres undefined) | 2640 | 2 | > 5000 | 4 | -0.3 | 1.9 | -0.7 | -1.2 | 1.8 | 1.8 | 2 | -1.4 | 0.3 | – | – | – | – | – | – | – | deltaT (Mus musculus [1]): -0.4 °C; deltaT (Mus musculus [2]): 0.1 °C; deltaT (Mus musculus [9]): 0.1 °C; deltaT (Mus musculus [10]): -0.5 °C; deltaT (Mus musculus [11]): 0.2 °C; Activity (Rattus norvegicus [13]): 2.5; deltaT (Mus musculus [17]): -0.4 °C
O=C1C2CC=CCC2C(=O)N1C1CCC(N2CCN(c3cccc(C(F)(F)F)c3)CC2)CC1 (centres undefined) | 4680 | 1.3 | 335 | 43 | -0.1 | 2.1 | -0.4 | -0.7 | 1.9 | – | 0.7 | -0.4 | 1.5 | -0.3 | -1.7 | -0.5 | -1 | -1.1 | -1.3 | – | –
CN1C(=O)CN=C(c2ccccc2)c2cc(Cl)ccc21 [DIAZEPAM] | – | – | – | – | – | – | – | – | – | – | – | – | – | – | – | – | – | – | – | 6.8 | Activity (Mus musculus [27]): 6.7; Activity (Mus musculus [28]): 5.5
O=C1CCCC(=O)N1CCCCN1CCN(c2cccc(C(F)(F)F)c2)CC1 | > 5000 | – | 21 | 101 | -0.1 | – | -0.4 | -0.5 | – | 2.6 | 2.8 | -0.4 | 3 | -0.8 | -1.3 | -1 | -0.9 | -1 | -1.1 | 4.3 | Activity (Mus musculus [29]): 183.9 s; Activity (Mus musculus [30]): 5.2; Activity (Mus musculus [31]): 526.2; Activity (Mus musculus [32]): 16.3; Activity (Rattus norvegicus [33]): 1.6; Activity (Rattus norvegicus [34]): 2.2; Activity (Mus musculus [27]): 5.8; Activity (Mus musculus [35]): 217.1; Activity (Mus musculus [36]): 179.3; Activity (Mus musculus [37]): 196.7 s
CC1C(=O)N(CCCCN2CCN(c3cccc(C(F)(F)F)c3)CC2)C(=O)C1C (centres undefined) | 4370 | 1.3 | 107 | 48 | 0 | 1.4 | -0.2 | -0.6 | 0.2 | – | 1.3 | -0.4 | 2.2 | – | -0.1 | – | -0.2 | -0.4 | -0.2 | – | –
